Measured values: article PMC4451255 (Bioorganic & medicinal chemistry, 2015)
Numbering of substitutions follows the chain as printed.

Key:
wild-type Shp2 [1] = target: T1, wild-type Shp2 (Homo sapiens, UniProt Q06124); assay: FlAsH inhibition of purified PTP catalytic domain, pNPP assay; assay type: biochemical
T1 sequence (Q06124 247-517 limits assumed): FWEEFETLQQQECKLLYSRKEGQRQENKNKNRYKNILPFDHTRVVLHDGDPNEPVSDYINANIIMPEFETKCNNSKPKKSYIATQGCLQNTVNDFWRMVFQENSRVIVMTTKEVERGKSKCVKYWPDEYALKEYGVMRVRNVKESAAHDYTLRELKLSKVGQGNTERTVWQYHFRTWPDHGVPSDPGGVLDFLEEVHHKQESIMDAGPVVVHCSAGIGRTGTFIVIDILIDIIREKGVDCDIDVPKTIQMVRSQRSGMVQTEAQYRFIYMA
Procedure, shortened: (§1)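 Two set-ups, both using His6-tagged catalytic domain (50 nM) and pNPP in pH 7.0 3,3-dimethylglutarate buffer. In the first, enzyme is incubated with 125 nM test compound plus β-mercaptoethanol (0–1 mM), then activity is normalized to no-compound controls. In the second, there is no pre-incubation: pNPP at the enzyme's KM sits with a fixed compound level at 37 °C, enzyme starts the reaction, and A405 is followed continuously.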

V368C Shp2 [2] = target: T2, V368C Shp2 (Homo sapiens, UniProt Q06124, V368C); assay: as above; assay type: biochemical
T2 sequence (Q06124 247-517 V368C limits assumed): T1 sequence (Q06124 247-517 limits assumed) with V122C
Procedure, shortened: as §1

wild-type PTP1B [3] = assay: FlAsH inhibition of purified PTP catalytic domain, pNPP assay; assay type: biochemical, human; conditions: purified enzyme 50 nM, 120-minute pre-incubation
Procedure, shortened: (§2)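 His6-tagged PTP catalytic domains (50 nM) are pre-incubated 120 min at 37 °C with test compound or DMSO (1% v/v). Activity is then assayed at 37 °C with pNPP at each enzyme's previously determined KM in 50 mM 3,3-dimethylglutarate pH 7.0, 1 mM EDTA, 50 mM NaCl. The reaction is quenched with NaOH and A405 read. Activity is normalized to DMSO-only control, triplicate, ≥3 independent experiments.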

P87C PTP1B [4] = target: T3, P87C PTP1B (Homo sapiens, UniProt P18031, P87C); assay: FlAsH inhibition of purified PTP catalytic domain, pNPP assay; assay type: biochemical; conditions: 500 nM FlAsH, continuous pNPP assay
T3 sequence (P18031 3-277 P87C limits assumed): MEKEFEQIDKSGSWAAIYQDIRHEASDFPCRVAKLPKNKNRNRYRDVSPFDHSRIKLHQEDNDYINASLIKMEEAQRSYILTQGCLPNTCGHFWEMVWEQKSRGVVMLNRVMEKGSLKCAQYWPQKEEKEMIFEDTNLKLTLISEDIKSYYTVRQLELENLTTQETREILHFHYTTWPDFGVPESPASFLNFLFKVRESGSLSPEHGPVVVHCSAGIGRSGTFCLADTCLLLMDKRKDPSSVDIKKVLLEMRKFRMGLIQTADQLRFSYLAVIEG
Procedure, shortened: (§3)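 No pre-incubation. pNPP at the enzyme's KM is held with 500 nM test compound or DMSO (1%) in pH 7.0 PTP buffer at 37 °C, and reactions are started by adding His6-tagged catalytic domain (50 nM). A405 is monitored continuously at 37 °C. Rates over 1-min windows are normalized to DMSO control; three independent runs are averaged and fitted as single-variable exponential decay.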

P87C/A122C PTP1B [5] = target: T4, P87C/A122C PTP1B (Homo sapiens, UniProt P18031, A122C/P87C); assay: as above; assay type: biochemical; conditions: purified enzyme 50 nM, time-dependent
T4 sequence (P18031 3-277 P87C/A122C limits assumed): T3 sequence (P18031 3-277 P87C limits assumed) with A120C
Procedure, shortened: as §3

wild-type FAP-1 [6] = assay: FlAsH inhibition of purified PTP catalytic domain, pNPP assay; assay type: biochemical, human; conditions: purified enzyme 50 nM, one equivalent of FlAsH
Procedure, shortened: as §2

P2285C/Q2320C FAP-1 [7] = assay: as above; assay type: biochemical, human; conditions: purified enzyme 50 nM, one equivalent of FlAsH
Procedure, shortened: as §2

wild-type PTPH-1 [8] = assay: as above; assay type: biochemical, human; conditions: purified enzyme 50 nM, one equivalent of FlAsH
Procedure, shortened: as §2

P720C/H755C PTPH-1 [9] = assay: as above; assay type: biochemical, human; conditions: purified enzyme 50 nM, one equivalent of FlAsH
Procedure, shortened: as §2

wild-type HePTP [10] = assay: as above; assay type: biochemical, human; conditions: purified enzyme 50 nM, one equivalent of FlAsH
Procedure, shortened: as §2

P160C/V184C HePTP [11] = assay: FlAsH inhibition of purified PTP catalytic domain, pNPP assay; assay type: biochemical, human; conditions: purified enzyme 50 nM, one equivalent of FlAsH
P2285C/Q2320C FAP-1 [12] = assay: FlAsH inhibition of total PTP activity of crude E. coli lysates, pNPP; assay type: biochemical, human; conditions: whole-cell E. coli lysate
Procedure, shortened: (§4)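 Cells are lysed by French press (~2000 psi) in 50 mM Tris pH 7.8, 500 mM NaCl, 5 mM imidazole. Clarified lysate takes compound or DMSO (1%) for 120 min at 37 °C. Total pNPP activity is normalized to DMSO.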

P720C/H755C PTPH-1 [13] = assay: as above; assay type: biochemical, human; conditions: whole-cell E. coli lysate
Procedure, shortened: as §4

P160C/V184C HePTP [14] = assay: FlAsH inhibition of total PTP activity of crude E. coli lysates, pNPP; assay type: biochemical, human; conditions: whole-cell E. coli lysate
wild-type FAP-1 [15] = assay: FlAsH inhibition of total PTP activity of crude E. coli lysates, pNPP; assay type: biochemical, human; conditions: whole-cell E. coli lysate, FlAsH concentrations that strongly inhibit the mutant
Procedure, shortened: as §4

wild-type PTPH-1 [16] = assay: as above; assay type: biochemical, human; conditions: whole-cell E. coli lysate, FlAsH concentrations that strongly inhibit the mutant
Procedure, shortened: as §4

wild-type HePTP [17] = assay: as above; assay type: biochemical, human; conditions: whole-cell E. coli lysate, FlAsH concentrations that strongly inhibit the mutant
Procedure, shortened: as §4

wild-type Shp2 [18] = target: T1, wild-type Shp2; assay: SDS/PAGE and fluorescence visualization of protein/FlAsH complexes; assay type: binding; conditions: 6 μM FlAsH, 2 μg enzyme, UV visualization
V368C Shp2 [19] = target: T2, V368C Shp2; assay: as above; assay type: binding; conditions: 6 μM FlAsH, 2 μg enzyme, UV visualization, band at approximately 37 kD
wild-type PTP1B [20] = assay: as above; assay type: binding, human; conditions: 6 μM FlAsH, UV visualization
P87C PTP1B [21] = target: T3, P87C PTP1B; assay: as above; assay type: binding; conditions: 6 μM FlAsH, UV visualization
P87C/A122C PTP1B [22] = target: T4, P87C/A122C PTP1B; assay: as above; assay type: binding; conditions: 6 μM FlAsH, UV visualization, band at 45 kD
V368C Shp2 [23] = target: T2, V368C Shp2; assay: Mass-spectrometry-based FlAsH-induced cysteine-protection assay; assay type: binding; conditions: 2.7 μM enzyme, 27 μM FlAsH, 50 mM iodoacetic acid, LC/MS/MS
Procedure, shortened: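 Enzyme (2.7 μM) is incubated 30 min with 27 μM test compound or DMSO in pH 7.0 dimethylglutarate/EDTA/1 mM TCEP. Free cysteines are carboxymethylated with 50 mM iodoacetic acid (30 min), quenched with 100 mM TCEP, precipitated and gel-separated, then trypsin-digested in gel. Nano-LC/MS/MS uses HCD. Peptide precursor intensity ratios (compound/DMSO) are normalized to the mean of non-cysteine peptide ratios.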

[24] = 500 nM FlAsH, continuous pNPP assay, no pre-incubation

O=C(O)c1ccccc1-c1c2ccc(=O)c([As]3SCCS3)c-2oc2c([As]3SCCS3)c(O)ccc12 [FlAsH]
effect of β-mercaptoethanol on FlAsH's inhibitory effects (wild-type Shp2 [1]; 125 nM FlAsH, varying β-ME): attenuates
time to 50% activity (wild-type Shp2 [1]; [24]): ~ 11 minutes
effect of β-mercaptoethanol on potency of FlAsH inhibition (V368C Shp2 [2]; 125 nM FlAsH, varying β-ME up to 8,000 times excess): no significant changes
time to 50% activity (V368C Shp2 [2]; [24]): ~ 7 minutes
effect of FlAsH on enzymatic activity (wild-type PTP1B [3]): unaffected
time for phosphatase activity to decrease to 50% of initial rate (P87C PTP1B [4]): approximately 10 minutes
inhibition by FlAsH (P87C/A122C PTP1B [5]): potently inhibited
inhibition of phosphatase activity (wild-type FAP-1 [6]): not significantly inhibited
inhibition of phosphatase activity (P2285C/Q2320C FAP-1 [7]): drastically reduced catalytic activity
inhibition of phosphatase activity (wild-type PTPH-1 [8]): not significantly inhibited
inhibition of phosphatase activity (P720C/H755C PTPH-1 [9]): novel sensitivity to FlAsH
inhibition of phosphatase activity (wild-type HePTP [10]): not significantly inhibited
inhibition of phosphatase activity (P160C/V184C HePTP [11]): drastically reduced catalytic activity
inhibition of total PTP activity of lysate (P2285C/Q2320C FAP-1 [12]): strongly inhibited
inhibition of total PTP activity of lysate (P720C/H755C PTPH-1 [13]): strongly inhibited
inhibition of total PTP activity of lysate (P160C/V184C HePTP [14]): strongly inhibited
inhibition of total PTP activity of lysate (wild-type FAP-1 [15]): no effects
inhibition of total PTP activity of lysate (wild-type PTPH-1 [16]): no effects
inhibition of total PTP activity of lysate (wild-type HePTP [17]): no effects
fluorescent band of protein/FlAsH conjugate after SDS/PAGE (wild-type Shp2 [18]): not present
fluorescent band of protein/FlAsH conjugate after SDS/PAGE (V368C Shp2 [19]): strongly fluorescent band
fluorescent band of protein/FlAsH conjugate after SDS/PAGE (wild-type PTP1B [20]): fail to produce strongly fluorescent bands
fluorescent band of protein/FlAsH conjugate after SDS/PAGE (P87C PTP1B [21]): fail to produce strongly fluorescent bands
fluorescent band of protein/FlAsH conjugate after SDS/PAGE (P87C/A122C PTP1B [22]): strongly fluorescent band
protection of cysteines from modification by IAA (V368C Shp2 [23]): strongly protects C333, C367, and C368
